Statin myotox sup: protects C2C12 myotubes from simvastatin toxicity | ATP luminescence, 48 h; scaled: DMSO 0, geranylgeraniol control 100 | rescue of ATP level, % at 7.49 µM | 330,000 tested, 0.78% active | AID 602340;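 active = mean ATP rescue above about 67%, or every replicate alone reaching that limit, limit read from the data, passing the limit was not always enough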;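 also: myotubes were challenged with 10 µM simvastatin during compound exposure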
FGF22 binding: shifts melting point of recombinant human FGF22; activity (Tm shift, normalised), % at 9.99 µM; recombinant FGF22 thermal shift, SYPRO orange fluorescence; percent of sucrose octasulfate shift, DMSO zero; Q9HCT0; 340,000 tested, 1.5% active;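 active = mean Tm shift, scaled 0 neutral to 100 positive control, at about 1.3% or above, every replicate too, limit read from the data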
DENV2 CPE rescue: inhibitors of DENV2 cytopathic effect. DENV2-infected cells, cytopathic effect rescue, plate reader. CPE inhibition, % at 9.99 µM. 350,000 tested, 1.7% active. AID 651640; in the data active = CPE inhibition above about 20%, passing the limit was not always enough; tested in BHK-21 cells
PglD DTNB: blocks C. jejuni PglD acetyltransferase activity | 360,000 tested, 0.098% active | inhibition, % at 12.5 µM | purified PglD enzyme, DTNB colorimetric CoA detection; in the data active = inhibition above about 16%, passing the limit was not always enough
Xi reactivation: X-chromosome reactivation activator | activation, % at 7.58 µM | 360,000 tested, 0.055% active | XiGFP mouse fibroblasts, % GFP-positive cells imaging, 3 d; cells co-treated with 5-aza-dC sensitizer; scaled so ellipticine positive control = 100% | AID 743238;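 active = mean normalized replicate activation at least 10% and every replicate at or above 10%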
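Schedule: 3 d treatment, 15 min room-temperature fixation; system: 68-5-11 XiGFP fibroblast line; buffer or medium: DMEM plus 5-aza-dC sensitizer; control set: ellipticine 6 µM positive control; compound: one concentration, pinned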
E-selectin induc: E-selectin induction on HUVECs; P16581; HUVEC E-selectin immunofluorescence imaging; normalized: neutral wells 0, TNF-alpha wells 100; activation, % at 7.58 µM; 260,000 tested, 0.37% active;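 active = mean E-selectin-positive cell signal at least 10% of the positive control, reached in at least 60% of replicates, without over 20% cell loss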
Target sequence (P16581 whole entry, looked up): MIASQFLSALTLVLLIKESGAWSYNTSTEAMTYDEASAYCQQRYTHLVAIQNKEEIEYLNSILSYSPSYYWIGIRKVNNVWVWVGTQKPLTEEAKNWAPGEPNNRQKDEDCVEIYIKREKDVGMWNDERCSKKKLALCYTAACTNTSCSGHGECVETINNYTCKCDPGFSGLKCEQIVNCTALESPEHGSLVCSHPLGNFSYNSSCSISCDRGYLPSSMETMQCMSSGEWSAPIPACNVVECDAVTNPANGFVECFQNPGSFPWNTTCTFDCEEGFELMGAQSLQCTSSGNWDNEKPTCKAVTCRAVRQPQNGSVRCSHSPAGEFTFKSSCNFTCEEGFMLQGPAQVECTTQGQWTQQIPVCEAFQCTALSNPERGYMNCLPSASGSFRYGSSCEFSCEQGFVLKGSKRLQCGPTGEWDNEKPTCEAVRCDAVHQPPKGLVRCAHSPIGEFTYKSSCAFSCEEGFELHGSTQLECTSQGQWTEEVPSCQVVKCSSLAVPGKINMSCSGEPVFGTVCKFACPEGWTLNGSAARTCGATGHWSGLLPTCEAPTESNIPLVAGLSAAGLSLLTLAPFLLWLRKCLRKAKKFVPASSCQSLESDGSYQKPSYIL
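Assay system: HUVEC primary endothelial cells. Input: 3,000 HUVEC seeded per well. Doses: one compound dose added by pin transfer. Read-out basis: % PE-positive cells. Benchmarks: TNF-alpha high, DMSO low. Detection: immunofluorescence imaging. Buffer or medium: EGM-2, gelatin.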
Hits are given with their value; 0 = inactive; ? = inconclusive; - = no result shown; ! = not active in a repeat. Shown are actives, neighbours in structure and some others; about 3.3% of the full set was active somewhere.

SMILES | Statin myotox sup | FGF22 binding | DENV2 CPE rescue | PglD DTNB | Xi reactivation | E-selectin induc
CCOc1ccc(NC(=O)c2ccc(NC(=S)NC3CCCCC3)cc2)cc1 | 0 | 0 | 0 | 0 | 0 | 0
Cc1csc(NC(=O)CSc2nnc(CCNC(=O)c3cccs3)n2C)n1 | 98.2 | - | - | 0 | - | -
N/C(=N\OC(=O)c1cccc(Br)c1)c1ccc(Br)cc1 | 96 | - | - | 0 | - | -
C[C@@H]1CN([C@H](C)CO)C(=O)c2cc(C#Cc3ccccc3)cnc2O[C@H]1CN(C)C(=O)CCN1CCCCC1 | 0 | 0 | 26 | 0 | 0 | 0
CNC[C@H]1OCCCC[C@@H](C)Oc2ccc(NC(=O)Nc3c(C)noc3C)cc2C(=O)N([C@H](C)CO)C[C@H]1C | 0 | 0 | 0 | 0 | 0 | 0
CC(O)[C@H]1CN=C(N)N1CC(C)(C)C (stereo not given in full) | 0 | 0 | 0 | 0 | 0 | 0
Cc1cc(C)nc(N/N=C/c2ccccc2OCc2ccc(Br)cc2)n1 | - | 0 | 0 | 0 | 0 | -
COc1cccc(CCC(=O)N2CCC(n3nccc3NC(=O)CC(C)C)CC2)c1 | 0 | 0 | 0 | 0 | 0 | 39
CN(C)c1ccc2c(c1)[C@@H]1C[C@H](CC(=O)N3CCCCC3)O[C@H](CO)[C@@H]1O2 | - | - | 0 | - | 0 | 0
CCN1C(=NCc2ccco2)N[C@@H](c2cccc(C(F)(F)F)c2)C(C(=O)OC)=C1C | 88.0 | 0 | 0 | 0 | 0 | 0
CCCC[C@@H](O)C1=C(COc2ccccc2)C[C@H]2C(=O)N(Cc3ccccc3)C(=O)[C@H]2[C@H]1CO | - | 0 | 0 | - | - | -
CCCC(NC(=O)Cc1c(C)c2cc3c(C)c(C)oc3c(C)c2oc1=O)C(=O)N[C@@H](Cc1ccccc1)C(=O)O (stereo not given in full) | 0 | 0 | 49 | 0 | - | -
Cc1cccc(Cl)c1OCCN1CCCC1 | 0 | 0 | 70.5 | 0 | 0 | -
CCOCCn1c(SCc2ccccc2)nc2c1c(=O)[nH]c(=O)n2C | 0 | 0 | 0 | 0 | 0 | -
Cc1coc2cc3oc(=O)c(CCC(=O)NCCCn4ccnc4)c(C)c3cc12 | 0 | 0 | 0 | 0 | - | -
C[C@H](CO)N1C[C@H](C)[C@H](CN(C)C(=O)Nc2ccc(F)cc2)OCCCC[C@H](C)Oc2ccc(NC(=O)Nc3ccc(C(F)(F)F)cc3)cc2C1=O | - | 1.3 | 0 | 0 | 0 | 0
COc1cccc(-c2ccc([C@@H]3[C@H](CO)N4CCCCN(S(=O)(=O)c5cn(C)cn5)C[C@@H]34)cc2)c1 | 0 | 0 | 27 | 0 | 0 | 0
O=C(Nc1ccccc1F)N1CCCCN2[C@H](CO)[C@H](c3ccc(-c4cccnc4)cc3)[C@H]2C1 | - | 0 | 26.9 | 0 | 0 | 0
CCN(CC)C(C(=O)NC1CCCCC1)c1ccc(C)cc1 (stereo not given) | - | 43.5 | 0 | - | 0 | -
COc1ccc(-c2ccc(C3[C@@H]4CN(S(=O)(=O)c5ccccc5C)C[C@H]3N4)cc2)cc1 (stereo not given in full) | - | 0 | 31.3! | - | ? | 0
O=C(O)c1ccccc1Nc1ccccc1C(=O)O | 0 | 0 | 0 | 0 | - | -
N/C(=N/O)c1ccccc1N1CCC(Cc2ccccc2)CC1 | - | 43.9 | 0 | - | 0 | -
CC(c1ccncn1)N(C)Cc1nc(-c2ccc(C(F)(F)F)cc2)no1 (stereo not given) | 0 | 0 | 0 | 0 | 0 | 0
C/C(=N\NC(=O)c1cc(C)[nH]n1)c1cccs1 | 0 | 44 | 0 | 0 | 0 | -
COc1ccc(CN(C)C[C@@H]2OCCCC[C@@H](C)Oc3ccc(NS(=O)(=O)c4ccc(Cl)cc4)cc3C(=O)N([C@@H](C)CO)C[C@@H]2C)cc1 | - | 0 | 0 | 0 | 0 | -
SMILES | Statin myotox sup | FGF22 binding | DENV2 CPE rescue | PglD DTNB | Xi reactivation | E-selectin induc
COC(=O)N1CCCCC1c1cc(C(=O)Nc2ccccc2Cl)no1 (stereo not given) | 0 | 0 | 27.8 | 0 | 0 | 0
O=C(Nc1ccc2c(c1)[C@H]1C[C@@H](CC(=O)N3CCCCC3)O[C@@H](CO)[C@H]1O2)C1CCC1 | 0 | 0 | 25.9 | 0 | 0 | 0
Cc1noc(C)c1NC(=O)Nc1cccc2c1O[C@H](CN(C)S(=O)(=O)c1cccs1)[C@H](C)CN([C@H](C)CO)C2=O | 0 | 0 | 0 | 0 | 0 | 0
CSc1ncc(C(C)=O)c(C)n1 | - | 2.5 | 0 | - | 0 | -
CCOC(=O)c1ccc(NC(=O)N2CCCCC2)cc1 | 137.1 | - | - | 0 | - | -
Cc1cc(NC(=O)COC(=O)C2CCN(S(=O)(=O)c3c(Cl)cccc3Cl)CC2)no1 | 108.7 | - | - | 0 | - | -
C[C@@H]1CCCCO[C@H](CN(C)Cc2ccccc2)[C@H](C)CN([C@H](C)CO)C(=O)c2cc(NC(=O)C3CCCCC3)ccc2O1 | - | 0 | 0 | 0 | 0 | 0
COC(=O)NC1(C(F)(F)F)C(=O)Nc2c1c(=O)n(C)c(=O)n2C (stereo not given) | 0 | 42.9 | 0 | 0 | 0 | 0
Cn1nc(C(=O)Nc2ccc(Cl)cc2)cc1C(=O)Nc1ccc(Cl)cc1 | 0 | 0 | 0 | 0 | 0 | -
Cc1ccc(S(=O)(=O)Nc2cccc3c2O[C@@H](CN(C)Cc2ccc(C(F)(F)F)cc2)[C@H](C)CN([C@H](C)CO)C3=O)cc1 | 101 | 0 | 0 | 0 | 0 | 0
C[C@H](CO)N1C[C@H](C)[C@@H](CN(C)Cc2ccc(Oc3ccccc3)cc2)Oc2ccc(NC(=O)Cn3cnnn3)cc2C1=O | 0 | 0 | 0 | 0 | 0 | 0
CCC(CC)NC(=O)COC(=O)c1ccc(OCC(=O)Nc2ccccc2OC)c(OC)c1 | 66.6 | - | - | 0 | - | -
O=C(CSc1nc(C2CCCCC2)nc2ccccc12)NCc1ccc2c(c1)OCO2 | - | 43.6 | 0 | - | 0 | -
COc1ccc(CN(C)C[C@H]2Oc3ccc(NS(=O)(=O)c4c(C)noc4C)cc3CC(=O)N([C@H](C)CO)C[C@@H]2C)cc1 | 0 | 0 | 0 | - | 0 | 0
CCNC(=O)C1(C)CCN(Cc2ccc(C(F)(F)F)cc2)C1 (stereo not given) | 0 | 0 | 0 | 0 | 0 | 0
Cc1cc(C(=O)Nc2cccc3c2O[C@@H](CN(C)S(=O)(=O)c2ccc(Cl)cc2)[C@H](C)CN([C@@H](C)CO)C3=O)n(C)n1 | 0 | 0 | 0 | 0 | 0 | 0
O=C(NCC1CCCO1)C(=O)N/N=C/c1ccccc1C(=O)O (stereo not given) | 0 | 43.1 | 0 | - | 0 | 0
CC(C)(CO)NCC(O)Cn1cc(C=O)c2ccccc21 (stereo not given) | - | 43.1 | 0 | - | 0 | 0
Cc1ccc(S(=O)(=O)N2C[C@@H](O)COC[C@H]3O[C@@H](CC(=O)N[C@H]4CCN(Cc5ccccc5)C4)CC[C@@H]32)cc1 | 0 | 0 | 0 | 0 | 0 | 0
C[C@H](CO)N1C[C@H](C)[C@@H](CN(C)Cc2ccc(C(F)(F)F)cc2)Oc2c(NS(C)(=O)=O)cccc2C1=O | 0 | - | 0 | 0 | 0 | 198
